Experimental findings from ChEMBL document CHEMBL3286371, “wALADin benzimidazoles differentially modulate the function of porphobilinogen synthase orthologs” (J Med Chem, 2014) are described below.

In assay [1] the target is Delta-aminolevulinic acid dehydratase (Yersinia enterocolitica W22703) (UniProt F4MUJ9). Put plainly: Stimulation of Yersinia enterocolitica recombinant PBGS expressed in Escherichia coli using 5-ALA as substrate at […].
Assay [2] concerns the target T1, Delta-aminolevulinic acid dehydratase (Escherichia coli (strain K12)) (UniProt P0ACB2).
T1 sequence (whole entry): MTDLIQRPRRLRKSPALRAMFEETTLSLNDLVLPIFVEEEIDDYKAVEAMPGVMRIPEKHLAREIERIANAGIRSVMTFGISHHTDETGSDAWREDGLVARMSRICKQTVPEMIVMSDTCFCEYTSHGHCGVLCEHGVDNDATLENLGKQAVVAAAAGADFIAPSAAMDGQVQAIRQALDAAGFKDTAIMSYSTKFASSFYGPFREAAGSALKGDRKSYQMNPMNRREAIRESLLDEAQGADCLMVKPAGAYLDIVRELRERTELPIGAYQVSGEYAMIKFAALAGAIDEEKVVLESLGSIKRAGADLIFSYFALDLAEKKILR
Put plainly: Inhibition of Escherichia coli recombinant PBGS using 5-ALA as substrate at […].

In assay [3] the target is T2, Delta-aminolevulinic acid dehydratase, chloroplastic (Pisum sativum, UniProt P30124).
T2 sequence (P30124 whole entry): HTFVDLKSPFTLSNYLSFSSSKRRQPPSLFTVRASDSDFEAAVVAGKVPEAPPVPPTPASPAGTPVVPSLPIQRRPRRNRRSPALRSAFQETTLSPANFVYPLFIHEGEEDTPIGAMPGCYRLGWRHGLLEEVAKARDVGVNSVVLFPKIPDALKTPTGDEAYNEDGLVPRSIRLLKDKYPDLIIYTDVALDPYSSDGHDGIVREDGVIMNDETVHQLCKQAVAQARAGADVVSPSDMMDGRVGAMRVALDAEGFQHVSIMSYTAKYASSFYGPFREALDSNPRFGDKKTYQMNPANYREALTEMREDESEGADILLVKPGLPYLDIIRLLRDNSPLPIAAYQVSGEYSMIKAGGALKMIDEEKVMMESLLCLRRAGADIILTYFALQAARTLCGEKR
Put plainly: Inhibition of Pisum sativum PBGS using 5-ALA as substrate. Further details: species or system Lathyrus oleraceus. The essentials: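 Pea (P. sativum) PBGS at 300 nM subunit in 100 mM BTP-HCl pH 8.5 with 1 mM MgCl2, 5 mM DTT and 0.2 mM 5-ALA, 15 min at 36 °C. Porphobilinogen detected with Ehrlich's reagent. Activity normalized to 6.7% DMSO control as 100%. IC50 from variable-slope normalized-response fit.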

Assay [4] addresses Delta-aminolevulinic acid dehydratase (Pseudomonas aeruginosa (strain ATCC 15692 / PAO1 / 1C / PRS 101 / LMG12228)) (UniProt Q59643). Put plainly: Stimulation of Pseudomonas aeruginosa PAO1 recombinant PBGS using 5-ALA as substrate at […].
Assay [5] addresses T1, Delta-aminolevulinic acid dehydratase (Escherichia coli (strain K12)). Put plainly: Stimulation of Escherichia coli recombinant PBGS using 5-ALA as substrate at […].
Assay [6] relates to Toxoplasma gondii. Put plainly: Stimulation of Toxoplasma gondii recombinant PBGS using 5-ALA as substrate at […].
Assay [7] addresses T3, Delta-aminolevulinic acid dehydratase (Drosophila melanogaster, UniProt Q9VTV9).
T3 sequence (Q9VTV9 whole entry): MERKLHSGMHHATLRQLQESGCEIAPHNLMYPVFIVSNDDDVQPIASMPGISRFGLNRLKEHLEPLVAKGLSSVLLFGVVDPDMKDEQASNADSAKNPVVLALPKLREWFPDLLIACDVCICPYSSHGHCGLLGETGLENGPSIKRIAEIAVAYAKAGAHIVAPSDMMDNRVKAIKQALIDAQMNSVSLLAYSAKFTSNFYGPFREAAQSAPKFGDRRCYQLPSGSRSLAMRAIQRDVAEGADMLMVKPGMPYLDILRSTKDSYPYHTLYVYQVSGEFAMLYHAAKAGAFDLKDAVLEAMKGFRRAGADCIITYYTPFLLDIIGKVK
The experiment in a line: Inhibition of Drosophila melanogaster recombinant PBGS using 5-ALA as substrate.

The subject of assay [8] is Toxoplasma gondii. Put plainly: Inhibition of Toxoplasma gondii recombinant PBGS using 5-ALA as substrate at […].
In assay [9] the target is Delta-aminolevulinic acid dehydratase (Pseudomonas aeruginosa (strain ATCC 15692 / PAO1 / 1C / PRS 101 / LMG12228)) (UniProt Q59643). Put plainly: Inhibition of Pseudomonas aeruginosa PAO1 recombinant PBGS using 5-ALA as substrate at […].
Assay [10] has as its target Delta-aminolevulinic acid dehydratase (Yersinia enterocolitica W22703) (UniProt F4MUJ9). Put plainly: Inhibition of Yersinia enterocolitica recombinant PBGS expressed in Escherichia coli using 5-ALA as substrate at […].
The target of assay [11] is T4, Delta-aminolevulinic acid dehydratase (Homo sapiens, UniProt P13716).
T4 sequence (P13716 whole entry): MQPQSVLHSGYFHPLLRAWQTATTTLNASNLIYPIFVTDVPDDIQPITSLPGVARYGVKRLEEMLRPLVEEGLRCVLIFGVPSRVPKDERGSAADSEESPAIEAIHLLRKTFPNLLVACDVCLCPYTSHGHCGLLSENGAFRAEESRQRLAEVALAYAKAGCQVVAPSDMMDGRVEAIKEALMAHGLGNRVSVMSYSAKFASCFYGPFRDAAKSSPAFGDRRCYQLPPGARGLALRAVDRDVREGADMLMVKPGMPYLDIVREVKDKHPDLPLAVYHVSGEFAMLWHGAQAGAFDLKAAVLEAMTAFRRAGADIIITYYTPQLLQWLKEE
The experiment in a line: Inhibition of human PBGS using 5-ALA as substrate.

Assay [12] addresses T5, Delta-aminolevulinic acid dehydratase (Wolbachia sp. subsp. Brugia malayi (strain TRS), UniProt Q5GSR3).
T5 sequence (Q5GSR3 whole entry): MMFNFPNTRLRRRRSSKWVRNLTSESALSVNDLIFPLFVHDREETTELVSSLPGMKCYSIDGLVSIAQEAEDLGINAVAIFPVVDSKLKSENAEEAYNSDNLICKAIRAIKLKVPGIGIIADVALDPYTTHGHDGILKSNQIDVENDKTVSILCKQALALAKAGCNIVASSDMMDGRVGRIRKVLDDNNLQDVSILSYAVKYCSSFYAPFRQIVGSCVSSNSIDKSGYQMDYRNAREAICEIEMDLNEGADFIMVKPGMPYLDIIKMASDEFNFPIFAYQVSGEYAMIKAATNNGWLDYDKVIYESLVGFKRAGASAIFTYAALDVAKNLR
The experiment in a line: Inhibition of C-terminal His-tagged Wolbachia PBGS using 5-ALA as substrate.

Activity calls are given as the source filed them. The rule behind the calls is not given here.

Chain of Delta-aminolevulinic acid dehydratase (Pseudomonas aeruginosa (strain ATCC 15692 / PAO1 / 1C / PRS 101 / LMG12228)) (Q59643 whole entry): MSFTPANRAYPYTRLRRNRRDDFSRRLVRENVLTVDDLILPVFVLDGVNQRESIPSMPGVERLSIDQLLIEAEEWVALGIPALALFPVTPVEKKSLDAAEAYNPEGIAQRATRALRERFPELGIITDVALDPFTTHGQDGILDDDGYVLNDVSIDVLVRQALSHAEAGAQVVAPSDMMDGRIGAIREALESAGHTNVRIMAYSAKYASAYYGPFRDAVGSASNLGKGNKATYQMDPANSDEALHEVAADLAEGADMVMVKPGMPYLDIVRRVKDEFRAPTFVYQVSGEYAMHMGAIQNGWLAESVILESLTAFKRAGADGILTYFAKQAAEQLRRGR
Chain of Delta-aminolevulinic acid dehydratase (Yersinia enterocolitica W22703) (F4MUJ9 as listed by the source): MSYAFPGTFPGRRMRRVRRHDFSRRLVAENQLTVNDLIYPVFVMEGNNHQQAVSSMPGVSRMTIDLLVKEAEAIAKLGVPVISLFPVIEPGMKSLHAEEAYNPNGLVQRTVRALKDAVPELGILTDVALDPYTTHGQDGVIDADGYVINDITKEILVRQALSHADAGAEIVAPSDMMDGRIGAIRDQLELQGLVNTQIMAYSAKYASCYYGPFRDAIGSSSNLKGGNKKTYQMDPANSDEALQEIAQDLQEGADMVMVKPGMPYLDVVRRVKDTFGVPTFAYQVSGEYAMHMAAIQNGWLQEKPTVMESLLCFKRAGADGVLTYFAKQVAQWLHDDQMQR

By IC50 is commonly meant the concentration at which inhibition is half-maximal. Regarding `Cn1cnc2cc(C(=O)O)ccc21`, the Smax (in [1]; in assay [4]; in assay [5]; in the assay with Toxoplasma gondii [6]) was 100% throughout. In addition, the inhibition result (in assay [2]; in the assay with Toxoplasma gondii [8]; in assay [9]; in [10]) was “inactive” in each case. Further, the results for the IC50 in assay [3] and in assay [7] were 257 µM and greater than 1000 µM, respectively.
Take `O=C(O)c1ccc2c(c1)ncn2Cc1ccccc1`: the IC50 in [11] worked out at 213 µM; in assay [12] it was 197 µM; in assay [3], 182 µM; in assay [7], 1030 µM. Further, the Smax (in assay [1]; in [4]; in [5]; with Toxoplasma gondii [6]) was 100% each time. Moreover, the inhibition result (in assay [2]; in the assay with Toxoplasma gondii [8]; in [9]; in [10]) was “inactive” throughout.
As for `O=C(O)c1ccc2[nH]c(CCNC(=O)c3cccs3)nc2c1`, the Smax (in assay [1]; in assay [4]; in assay [5]; with Toxoplasma gondii [6]) was 100% each time. Also, the inhibition result (in assay [2]; with Toxoplasma gondii [8]; in assay [9]; in assay [10]) was “inactive” throughout. Also, the values for the IC50 in assay [12], in assay [3] and in assay [7] were 500 µM, 114 µM and 448 µM, respectively.
On to `Cc1cccc(Cn2cnc3cc(C(=O)O)ccc32)c1`, for which the IC50 in assay [11] amounted to 222 µM; in [12], 134 µM; in assay [3], 95.9 µM; in [7], 371 µM. The Smax (in [1]; in [4]; in [5]; in the assay on Toxoplasma gondii [6]) was 100% throughout. The inhibition result (in [2]; in the assay on Toxoplasma gondii [8]; in assay [9]; in assay [10]) was “inactive” in each case.
Consider `O=C(NCCc1nc2cccc(C(=O)O)c2n1Cc1cccc(C(F)(F)F)c1)c1cccs1`, for which the Smax in [1] worked out at 118%; in assay [4], 100%; in [5] it was 100%; with Toxoplasma gondii [6], 113%. The inhibition result in assay [2] and in [9] was “inactive” in each case. For the same compound, the IC50 was 164 µM in assay [12], greater than 500 µM in assay [3] and greater than 1000 µM in assay [7].
Regarding `O=C(O)c1ccc2nc(CCNC(=O)c3cccs3)n(Cc3cccc(C(F)(F)F)c3)c2c1`, the Smax in assay [1] was 131%; in assay [4] it was 100%; in assay [5], 100%. The inhibition entry in [2] and in [9] was “inactive” each time. Besides, the IC50 worked out at 317 µM in assay [12], 89 µM in assay [3] and 257 µM in assay [7].
In the case of `O=C(O)c1ccc2[nH]cnc2c1`, the IC50 in [11] was 511 µM; in assay [12] it was 500 µM; in assay [3] it was greater than 500 µM; in assay [7], greater than 1000 µM. Further, the Smax (in assay [1]; in assay [4]; in [5]; with Toxoplasma gondii [6]) was 100% each time. For the same compound, the inhibition entry (in assay [2]; in the assay on Toxoplasma gondii [8]; in [9]; in [10]) was “inactive” in each case.
On to `COc1cccc(Cn2cnc3cc(C(=O)O)ccc32)c1`, for which the IC50 in assay [11] was 156 µM; in assay [12] it was 205 µM; in assay [3], 155 µM; in assay [7] it was 370 µM. In addition, the Smax (in [1]; in assay [4]; in [5]; in the assay on Toxoplasma gondii [6]) was 100% each time. Besides, the inhibition entry (in [2]; in the assay with Toxoplasma gondii [8]; in assay [9]; in [10]) was “inactive” throughout.
With `O=C(O)c1ccc2c(c1)ncn2Cc1ccccc1C(F)(F)F`, the IC50 in assay [11] was 145 µM; in assay [12] it was 293 µM; in [3] it was 64.3 µM; in [7], greater than 1000 µM. Besides, the Smax (in assay [1]; in assay [4]; in [5]; in the assay on Toxoplasma gondii [6]) was 100% throughout. Besides, the inhibition entry (in assay [2]; in the assay on Toxoplasma gondii [8]; in [9]; in assay [10]) was “inactive” throughout.
As to `O=C(O)c1ccc2c(c1)ncn2Cc1ccc(C(F)(F)F)cc1`, the IC50 was 173 µM in [11], 87.7 µM in assay [12], 43.1 µM in assay [3] and 620 µM in [7]. Further, the Smax (in [1]; in assay [4]; in [5]; in the assay with Toxoplasma gondii [6]) was 100% in each case. The inhibition result (in assay [2]; with Toxoplasma gondii [8]; in [9]; in [10]) was “inactive” throughout.
